Assay results: ChEMBL document CHEMBL2169797, “Rediocide A, an Insecticide, induces G-protein-coupled receptor desensitization via activation of conventional protein kinase C” (J Nat Prod, 2012)
The source made the active and inactive calls. The calls are words filed in the database; no cut-off is given here.

Assays:
[1] = (§1) Inhibition of Drosophila MthB expressed in HEK293 cells assessed as inhibition of SunA1-30-induced calcium influx incubated for 10 mins prior to SunA1-30 addition by Fluo-4-AM based fluorimetry; type: cell-based
How it was run: (§2)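 HEK293 cells stably co-expressing the receptor and Gα16, seeded 3 × 10^4/well overnight. Loaded with 2 μM Fluo-4 AM in HBSS (pH 7.4, 250 μM sulfinpyrazone) 45 min at 37 °C, then pretreated with compound. Receptor-specific agonist added (SunA1-30 for Mth-B). Calcium recorded at ex 485/em 525 nm. IC50 from nonlinear regression; mean ± SEM, n = 3.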

HEK293 = experiment: as §1; type: cell-based; how it was run: as §2
[2] = target: T1, Alpha-1A adrenergic receptor (Homo sapiens, UniProt P35348); experiment: Inhibition of adrenergic receptor 1a expressed in HEK293 cells assessed as inhibition of calcium influx after 10 mins by Fluo-4-AM based fluorimetry; type: functional, cell-based; how it was run: as §2
T1 sequence (P35348 whole entry): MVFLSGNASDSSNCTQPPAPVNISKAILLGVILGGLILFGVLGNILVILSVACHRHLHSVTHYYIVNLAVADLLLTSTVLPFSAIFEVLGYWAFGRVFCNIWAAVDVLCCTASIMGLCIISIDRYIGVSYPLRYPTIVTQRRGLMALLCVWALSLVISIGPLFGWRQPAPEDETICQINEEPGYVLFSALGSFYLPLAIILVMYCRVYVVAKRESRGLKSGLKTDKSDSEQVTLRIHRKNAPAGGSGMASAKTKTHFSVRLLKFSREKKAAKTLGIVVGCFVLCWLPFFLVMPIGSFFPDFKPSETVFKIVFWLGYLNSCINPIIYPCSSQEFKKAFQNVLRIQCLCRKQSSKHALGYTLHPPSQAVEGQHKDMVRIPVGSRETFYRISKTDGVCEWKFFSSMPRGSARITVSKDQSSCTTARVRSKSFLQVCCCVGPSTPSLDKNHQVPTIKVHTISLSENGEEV

[3] = target: T2, Alpha-1B adrenergic receptor (Homo sapiens, UniProt P35368); experiment: Inhibition of adrenergic receptor 1b receptor expressed in HEK293 cells assessed as inhibition of calcium influx after 10 mins by Fluo-4-AM based fluorimetry; type: functional, cell-based; how it was run: as §2
T2 sequence (P35368 whole entry): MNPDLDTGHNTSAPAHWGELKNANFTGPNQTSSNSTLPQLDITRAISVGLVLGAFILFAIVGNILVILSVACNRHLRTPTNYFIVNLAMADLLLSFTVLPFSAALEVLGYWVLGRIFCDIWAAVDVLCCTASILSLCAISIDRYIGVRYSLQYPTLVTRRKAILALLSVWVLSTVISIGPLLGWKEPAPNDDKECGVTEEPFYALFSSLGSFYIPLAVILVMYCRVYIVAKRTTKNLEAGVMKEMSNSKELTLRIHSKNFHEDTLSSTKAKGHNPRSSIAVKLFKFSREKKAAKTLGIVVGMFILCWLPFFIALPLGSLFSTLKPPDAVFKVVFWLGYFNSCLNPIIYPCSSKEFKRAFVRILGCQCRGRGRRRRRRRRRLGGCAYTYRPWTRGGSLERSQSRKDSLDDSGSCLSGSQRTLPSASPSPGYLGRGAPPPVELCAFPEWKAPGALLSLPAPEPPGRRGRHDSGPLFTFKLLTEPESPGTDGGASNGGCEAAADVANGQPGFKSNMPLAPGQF

[4] = target: T3, C-C chemokine receptor type 6 (Homo sapiens, UniProt P51684); experiment: Inhibition of CCR6 expressed in HEK293 cells assessed as inhibition of calcium influx after 10 mins by Fluo-4-AM based fluorimetry; type: functional, cell-based; how it was run: as §2
T3 sequence (P51684 whole entry): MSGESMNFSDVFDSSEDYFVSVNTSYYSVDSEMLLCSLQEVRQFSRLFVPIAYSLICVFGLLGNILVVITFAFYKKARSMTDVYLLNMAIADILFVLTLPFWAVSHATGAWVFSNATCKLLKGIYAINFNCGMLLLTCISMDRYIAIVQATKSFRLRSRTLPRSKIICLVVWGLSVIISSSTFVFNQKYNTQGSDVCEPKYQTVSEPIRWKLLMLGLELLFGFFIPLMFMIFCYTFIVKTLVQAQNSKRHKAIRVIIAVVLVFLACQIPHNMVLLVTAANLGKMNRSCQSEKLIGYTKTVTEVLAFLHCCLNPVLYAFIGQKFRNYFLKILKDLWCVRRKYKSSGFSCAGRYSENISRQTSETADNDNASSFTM

Glucagon receptor [5] = target: T4, Glucagon receptor (Homo sapiens, UniProt P47871); experiment: Inhibition of GCGR expressed in HEK293 cells assessed as inhibition of calcium influx after 10 mins by Fluo-4-AM based fluorimetry; type: functional, cell-based
T4 sequence (P47871 whole entry): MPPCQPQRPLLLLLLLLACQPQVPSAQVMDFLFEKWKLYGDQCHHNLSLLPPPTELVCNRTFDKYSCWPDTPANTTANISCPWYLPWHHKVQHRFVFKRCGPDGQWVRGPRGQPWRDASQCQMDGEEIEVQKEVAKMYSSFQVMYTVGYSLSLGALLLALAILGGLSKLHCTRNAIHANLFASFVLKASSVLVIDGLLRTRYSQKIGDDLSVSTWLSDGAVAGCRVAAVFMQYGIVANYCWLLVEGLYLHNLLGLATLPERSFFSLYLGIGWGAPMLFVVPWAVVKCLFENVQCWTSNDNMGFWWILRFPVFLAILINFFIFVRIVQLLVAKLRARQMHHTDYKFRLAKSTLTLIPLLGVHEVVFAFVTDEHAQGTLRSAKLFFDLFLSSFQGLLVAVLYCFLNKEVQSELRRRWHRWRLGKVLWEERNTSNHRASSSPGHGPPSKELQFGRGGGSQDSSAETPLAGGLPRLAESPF
How it was run: (§3)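 HEK293 cells stably co-expressing GCGR and Gα16 (G418/blasticidin selected) were seeded at 3 × 10^4 cells/well and cultured overnight. They were loaded with 2 μM Fluo-4 AM in HBSS (pH 7.4, 250 μM sulfinpyrazone) at 37 °C for 45 min, held 10 min at room temperature, then given agonist. Calcium was read at ex 485/em 525 nm. IC50 came from nonlinear regression, means ± SEM, n = 3.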

Glucagon receptor [6] = target: T4, Glucagon receptor; experiment: Agonist activity at GCGR expressed in HEK293 cells assessed as calcium influx at 1 uM by Fluor-4-AM based fluorimetry; type: functional, cell-based
How it was run: (§4)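 HEK293 cells stably co-expressing GCGR and Gα16, selected with G418/blasticidin, seeded 3 × 10^4/well overnight. Loaded with 2 μM Fluo-4 AM in HBSS with sulfinpyrazone, pH 7.4, 45 min at 37 °C. First stimulation with compound, 100 nM glucagon or 1% DMSO. After 30 min cells washed and restimulated with 100 nM glucagon. Calcium read at ex 485/em 525 nm. Three independent experiments, each in triplicate.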

Glucagon receptor [7] = target: T4, Glucagon receptor; experiment: Induction of GCGR desensitization expressed in HEK293 cells assessed as reduction in glucagon-induced calcium influx at 1 uM incubated for 30 mins prior to glucagon-induction by Fluo-4-AM based fluorimetry; type: functional, cell-based; how it was run: as §4
Glucagon receptor [8] = target: T4, Glucagon receptor; experiment: Activation of pDsRed-tagged GCGR expressed in HEK293 cells assessed as receptor internalization at 1 uM incubated after 30 mins by Hoechst staining-based fluorescence microscopy; type: cell-based
How it was run: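 HEK293 cells transfected with pDsRed-GCGR, grown overnight on coverslips. Stimulated 30 min at 37 °C, with 1% DMSO as negative control. Fixed in 4% formaldehyde/PBS, nuclei stained with Hoechst 33342. Surface versus internalized receptor scored by fluorescence microscopy.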

[9] = target: T5, Protein kinase C (PKC) (Homo sapiens) (UniProt O94806+P41743+P17252+P05129+Q05655+P05771+Q05513+Q02156+P24723+Q15139+Q04759); experiment: Induction of PKC phosphorylation in HEK293 cells at 1 uM by Western blot analysis; type: cell-based; details: TDE = time-dependent effect
How it was run: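 HEK293 cells serum-starved 4 h, then treated for various durations at 37 °C, with 100 nM TPA as reference. Lysates run on 10% SDS-PAGE and immunoblotted with an antibody detecting phosphorylated conventional and novel PKC isoforms (1:1000). Signal normalized to GAPDH, detected by ECL. Mean ± SEM, n = 3; two-tailed t test.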

[10] = target: T5, Protein kinase C (PKC) (Homo sapiens); experiment: Induction of PKC phosphorylation in HEK293 cells at 1 uM by Western blot analysis in presence of GF109203 X; type: cell-based
How it was run: (§5)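 Serum-starved (4 h) HEK293 cells. Phospho-PKC induced by compound (1 μM) or TPA (100 nM), each in the presence of GF109203 X (1 μM) or rottlerin (10 μM). Read by Western blot with phospho-PKC antibody, normalized to GAPDH. Mean ± SEM, n = 3; two-tailed t test.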

[11] = target: T5, Protein kinase C (PKC) (Homo sapiens); experiment: Induction of PKC phosphorylation in HEK293 cells at 1 uM by Western blot analysis in presence of rotterin; type: cell-based; how it was run: as §5
[12] = target: Protein kinase C alpha type (Homo sapiens) (UniProt P17252); experiment: Activation of human GFP-tagged PKCalpha expressed in HEK293 cells assessed as translocation from cytoplasm to membrane at 1 uM after 30 mins by Hoechst staining-based fluorescence microscopy; type: cell-based
How it was run: (§6)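 HEK293 cells transfected with pCR259hPKCα-GFP, grown overnight on coverslips. Pretreated 15 min at 37 °C with GF109203 X or vehicle, then stimulated 30 min. Fixed in 4% formaldehyde/PBS, nuclei stained with Hoechst 33342 10 min at room temperature. GFP-PKCα membrane translocation imaged by inverted fluorescence microscopy.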

[13] = target: Protein kinase C alpha type (Homo sapiens) (UniProt P17252); experiment: Activation of human GFP-tagged PKCalpha expressed in HEK293 cells assessed as translocation from cytoplasm to membrane at 1 uM after 30 mins by Hoechst staining-based fluorescence microscopy in presence of GF109203X; type: cell-based; how it was run: as §6
Glucagon receptor [14] = target: T4, Glucagon receptor; experiment: Agonist activity at GCGR expressed in HEK293 cells assessed as calcium influx at 1 uM by Fluor-4-AM based fluorimetry in presence of GF109203X; type: functional, cell-based
How it was run: (§7)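 Setup as for the GCGR calcium assay (stable GCGR/Gα16 HEK293, 2 μM Fluo-4 AM, HBSS pH 7.4). Cells preincubated 15 min with 10 μM GF109203X. Then first stimulation with compound, 100 nM glucagon or 1% DMSO. After 30 min cells washed, restimulated with 100 nM glucagon, calcium read at ex 485/em 525 nm. Three independent experiments in triplicate.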

Glucagon receptor [15] = target: T4, Glucagon receptor; experiment: Induction of GCGR desensitization expressed in HEK293 cells assessed as reduction in glucagon-induced calcium influx at 1 uM incubated for 30 mins prior to glucagon-induction by Fluo-4-AM based fluorimetry in presence of GF109203X; type: functional, cell-based; how it was run: as §7
Glucagon receptor [16] = target: T4, Glucagon receptor; experiment: Induction of GCGR desensitization expressed in HEK293 cells assessed as reduction in glucagon-induced calcium influx at 1 uM incubated for 30 mins prior to glucagon-induction by Fluo-4-AM based fluorimetry in presence of rottlerin; type: functional, cell-based
How it was run: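 Stable GCGR/Gα16 HEK293 cells loaded with 2 μM Fluo-4 AM, then preincubated 15 min with 10 μM rottlerin. First stimulation with compound, 100 nM glucagon or DMSO. After 30 min cells washed and restimulated with 100 nM glucagon. Intracellular calcium recorded at ex 485/em 525 nm. Three independent experiments in triplicate.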

Glucagon receptor [17] = target: T4, Glucagon receptor; experiment: Agonist activity at GCGR expressed in HEK293 cells assessed as calcium influx at 100 nM by Fluor-4-AM based fluorimetry; type: functional, cell-based; how it was run: as §3
Glucagon receptor [18] = target: T4, Glucagon receptor; experiment: Induction of GCGR desensitization expressed in HEK293 cells assessed as reduction in calcium influx at 100 nM incubated for 30 mins prior to second-induction by Fluo-4-AM based fluorimetry; type: functional, cell-based
How it was run: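 GCGR/Gα16 stable HEK293 cells were loaded with Fluo-4 AM and given a first stimulation (100 nM glucagon or test agent; 1% DMSO as the negative control). After a 30 min incubation, cells were washed and restimulated with 100 nM glucagon, and intracellular calcium was recorded at ex 485/em 525 nm. There were three independent experiments, each in triplicate.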

Glucagon receptor [19] = target: T4, Glucagon receptor; experiment: Activation of pDsRed-tagged GCGR expressed in HEK293 cells assessed as receptor internalization at 100 nM incubated after 30 mins by Hoechst staining-based fluorescence microscopy; type: cell-based
How it was run: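 HEK293 cells transfected with pDsRed-GCGR were seeded on coverslips, cultured overnight, then stimulated at 37 °C for 30 min, with 1% DMSO as the negative control. Cells were fixed in 4% formaldehyde in PBS and nuclei were stained with Hoechst 33342 for 10 min at room temperature. Receptor surface versus internalized location was judged by fluorescence microscopy.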

Glucagon receptor [20] = target: T4, Glucagon receptor; experiment: Agonist activity at GCGR expressed in HEK293 cells assessed as calcium influx at 100 nM by Fluor-4-AM based fluorimetry in presence of GF109203X; type: functional, cell-based
How it was run: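 Fluo-4 AM-loaded GCGR stable HEK293 cells were preincubated with 10 μM GF109203X for 15 min, then stimulated with 100 nM glucagon, test agent or 1% DMSO. After 30 min they were washed and restimulated with 100 nM glucagon, with calcium read fluorimetrically. There were three independent experiments, each in triplicate.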

In the case of `CC(C)CC(=O)O[C@H]1/C=C/C=C/C(=O)O[C@H]2[C@@H](C)C[C@@H]3[C@]2(O)[C@H](O)[C@@]2(CO)O[C@H]2[C@H]2[C@H]4OC5(c6ccccc6)O[C@@H]([C@@H](C)[C@@]23O5)[C@@]4(O)[C@](C)(O)C[C@H]2CC[C@H]1[C@H]2C` [REDIOCIDE A], the IC50 [1] is reported as 88 nM, the inhibition (HEK293) is reported as “Dose-dependent effect” and the IC50 [2] is reported as 13 nM. For the same molecule, the IC50 [3] was 215 nM, the IC50 [4] was 261 nM and the IC50 (Glucagon receptor [5]) was 4 nM. The Activity (Glucagon receptor [6]) was “inactive”, the Activity (Glucagon receptor [7]) was “Active” and the Activity (Glucagon receptor [8]) was “Active”. The Activity [9] was “tde”, the Activity [10] was “inactive” and the Activity [11] was “Active”. The Activity [12] was “Active”, the Activity [13] was “inactive” and the Activity (Glucagon receptor [14]) was “inactive”. For the same molecule, the Activity (Glucagon receptor [15]) was “inactive” and the Activity (Glucagon receptor [16]) was “Active”.

With GLUCAGON the Activity (Glucagon receptor [17]) was “Active”, the Activity (Glucagon receptor [18]) was “Active” and the Activity (Glucagon receptor [19]) was “Active”. The Activity (Glucagon receptor [20]) was “Active”.
